Data: ChEMBL document CHEMBL3352304, “Synthesis and evaluation of 3-salicyloylpyridine derivatives as cytotoxic mitochondrial apoptosis inducers” (Bioorg Med Chem Lett, 2014)
Activity calls are given as the source filed them. No cut-off for these calls is given here.

Columns and labels:
MCF7 = experiment: Cytotoxicity against human MCF7 cells after 48 hrs by SRB assay; assay type: functional, cell-based; conditions: MCF7, 48 h
[1] = Cytotoxicity against human Hep cells after 48 hrs by SRB assay; assay type: functional, cell-based
[2] = Cytotoxicity against human PC3 cells after 48 hrs by SRB assay; assay type: functional, cell-based; conditions: PC-3, 48 h
HeLa = experiment: Cytotoxicity against human HeLa cells after 48 hrs by SRB assay; assay type: functional, cell-based
[3] = Cytotoxicity against human IMR32 cells after 48 hrs by SRB assay; assay type: functional, cell-based; conditions: IMR-32, 48 h
PC-3 [4] = experiment: Induction of apoptosis in human PC3 cells at 2 uM incubated for 12 hrs by DAPI staining based confocal laser microscopy; assay type: functional, cell-based
Summary of the method: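 PC-3 human prostate cancer cells (1 × 10⁶ in 1 ml medium) grown to confluence for 24 h at 37 °C, 5% CO₂, then exposed 12 h. Medium replaced with serum-free medium and cells stained with DAPI for 1 h at 37 °C. Nuclear and cell morphology imaged by laser scanning confocal fluorescence microscopy against untreated control cells.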

PC-3 [5] = experiment: Induction of apoptotic morphological changes in human PC3 cells assessed as spherical cell shape changes at cytotoxic IC50 level incubated for 12 hrs by DAPI staining based confocal laser microscopy; assay type: functional
Summary of the method: (§1)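 PC-3 cells (1 × 10⁶) in 1 ml medium in 24-well plates grown to confluence 24 h at 37 °C, 5% CO₂, then exposed to test compound at its IC₅₀ for 12 h; camptothecin 2 µM as positive control. Medium replaced with serum-free medium, cells stained with DAPI (10 mM) 1 h at 37 °C and imaged by laser scanning confocal fluorescence microscopy against untreated control.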

PC-3 [6] = experiment: Induction of apoptotic morphological changes in human PC3 cells assessed as increase in apoptotic bodies at cytotoxic IC50 level incubated for 12 hrs by DAPI staining based confocal laser microscopy; assay type: functional, cell-based; summary of the method: as §1
PC-3 [7] = experiment: Reduction in mitochondrial membrane potential in human PC3 cells incubated for 12 hrs by rhodamine-123 dye based spectrofluorimetry; assay type: functional, cell-based
Summary of the method: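 PC-3 cells (1 × 10⁶) in 24-well plates incubated with or without test compound at 1, 5 and 10 µM for 12 h at 37 °C, 5% CO₂, washed with PBS, then loaded with rhodamine-123 1 h in serum-free medium. Fluorescence read in a plate reader at excitation 480 nm / emission 530 nm; shown with SD.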

PC-3 [8] = experiment: Induction of apoptotic morphological changes in human PC3 cells assessed as cell size condensation at cytotoxic IC50 level incubated for 12 hrs by scanning electron microscopy; assay type: functional, cell-based
Summary of the method: (§2)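 PC-3 cells incubated with test compound at its IC₅₀ for 12 h, with 2 µM camptothecin as positive control and untreated cells as control; cell surface morphology examined by scanning electron microscopy.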

PC-3 [9] = experiment: Induction of apoptotic morphological changes in human PC3 cells assessed as plasma membrane blebbing at cytotoxic IC50 level incubated for 12 hrs by scanning electron microscopy; assay type: functional, cell-based; summary of the method: as §2
PC-3 [10] = experiment: Induction of apoptotic morphological changes in human PC3 cells assessed as cell surface smoothening at cytotoxic IC50 level incubated for 12 hrs by scanning electron microscopy; assay type: functional, cell-based; summary of the method: as §2
PC-3 [11] = experiment: Induction of apoptotic morphological changes in human PC3 cells assessed as plasma membrane blebbing at cytotoxic IC50 level incubated for 12 hrs by DAPI staining based confocal laser microscopy; assay type: functional, cell-based; summary of the method: as §1
PC-3 [12] = experiment: Induction of intracellular ROS generation in human PC3 cells incubated for 12 hrs by DCFH-DA dye based spectrofluorimetry; assay type: functional, cell-based
Summary of the method: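 PC-3 cells plated at 1 × 10⁶ cells/dish in 24-well plates, adhered 6 h, then grown with or without test compound at 5, 10 and 15 µM for 12 h; DCFH-DA added 30 min before end. Trypsinized plus floating cells collected, 1 × 10⁶ cells pelleted, resuspended in ice-cold PBS (1.0 ml) and intracellular peroxides measured by spectrofluorimetry.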

SMILES	IC50 (MCF7)	IC50 [1]	IC50 [2]	IC50 (HeLa)	IC50 [3]	other results
C=CCOc1ccccc1C(=O)c1cccnc1	> 100 µM	> 100 µM	55 µM	> 100 µM	44 µM	
CO[C@@]12[C@H](COC(N)=O)C3=C(C(=O)C(C)=C(N)C3=O)N1C[C@@H]1N[C@@H]12 [MITOMYCIN]			1.5 µM			
O=C(c1cccnc1)c1ccc(Br)cc1O	> 100 µM	85 µM	88.6 µM	37 µM	89 µM	
C=CCOc1ccc(Br)cc1C(=O)c1cccnc1	92 µM	78 µM	59 µM	96 µM	88 µM	
O=C(c1cccnc1)c1ccccc1O	24.6 µM	31 µM	33.4 µM	33 µM	33.7 µM	
O=C(c1cccnc1)c1cccc(Cl)c1O	26.7 µM	28 µM	31.5 µM	21 µM	26 µM	
O=C(c1cccnc1)c1cc(Br)ccc1O	53.5 µM	29 µM	60.2 µM	29 µM	23.4 µM	
O=C(c1cccnc1)c1cc(Cl)ccc1O	29 µM	27 µM	24.8 µM	24 µM	19.5 µM	
C=CCOc1c(Cl)cc(Cl)cc1C(=O)c1cccnc1	85 µM	> 100 µM	96 µM	34 µM	52 µM	
O=c1[nH]cc(F)c(=O)[nH]1 [FLUOROURACIL]		0.5 µM			1.3 µM	
O=C(c1cccnc1)c1cc(F)ccc1O	27.8 µM	12 µM	11.8 µM	27 µM	6.21 µM	
CC(=O)O[C@H]1C(=O)[C@@]2(C)[C@H]([C@H](OC(=O)c3ccccc3)[C@]3(O)C[C@H](OC(=O)[C@H](O)[C@@H](NC(=O)c4ccccc4)c4ccccc4)C(C)=C1C3(C)C)[C@]1(OC(C)=O)CO[C@@H]1C[C@@H]2O [PACLITAXEL]	0.2 µM					
CC[C@@]1(O)C(=O)OCc2c1cc1n(c2=O)Cc2cc3ccccc3nc2-1						Activity (PC-3 [4]): Active
C=CCOc1cc(Br)ccc1C(=O)c1cccnc1	> 100 µM	> 100 µM	> 100 µM	> 100 µM	98 µM	
C=CCOc1ccc(F)cc1C(=O)c1cccnc1	> 100 µM	> 100 µM	> 100 µM	93 µM	91 µM	
C=CCOc1ccc(Cl)cc1C(=O)c1cccnc1	54 µM	> 100 µM	> 100 µM	75 µM	91 µM	
O=C(c1cccnc1)c1cc(Cl)cc(Cl)c1O	29.6 µM	27 µM	28.7 µM	> 100 µM	28.8 µM	
Cc1ccc(O)c(C(=O)c2cccnc2)c1	8.04 µM	11 µM	10 µM	26 µM	5.54 µM	Activity (PC-3 [5]): Active; Activity (PC-3 [6]): Active; Activity (PC-3 [7]): Dose-dependent effect; Activity (PC-3 [8]): Active; Activity (PC-3 [9]): Active; Activity (PC-3 [10]): Active; Activity (PC-3 [11]): Active; Activity (PC-3 [12]): Dose-dependent effect
C=CCOc1ccc(C)cc1C(=O)c1cccnc1	84 µM	72 µM	98 µM	94 µM	87 µM	
C=CCOc1c(Cl)cccc1C(=O)c1cccnc1	> 100 µM	92 µM	> 100 µM	100 µM	94 µM	
